Values belong to the molecule of their own block, whether it stands above or below them. Activity calls are given as the source filed them. No cut-off for these calls is given here.
Columns and labels:
[1] = target: Tumour suppressor p53/oncoprotein Mdm2 (Homo sapiens, UniProt Q00987); assay: Inhibition of GST-tagged MDM2 (amino acids 17 to 111 residues)/p53 (unknown origin) interaction incubated for 15 mins by; type: protein assay
[2] = target: E3 ubiquitin-protein ligase Mdm2 (Mus musculus) (UniProt P23804); assay: In-vivo inhibition of MDM2 in BomTac:NMRI-Foxn1^nu mouse xenografted with human SJSA-1 cells assessed as induction of CDKN1a protein accumulation at 100 mg/kg, po administered as single dose and measured after 6 to 24 hrs by immunohistochemical analysis; type: functional, organism-based; settings: time 6-24 hrs
Summary of the method: (§1)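 SJSA-1 tumor-bearing NMRI nude mice received one oral dose of 100 mg/kg. Tumors were harvested at 6 h and 24 h. Sections were stained by immunohistochemistry for CDKN1a, TP53 and cleaved CASPASE3.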

[3] = target: E3 ubiquitin-protein ligase Mdm2 (Mus musculus) (UniProt P23804); assay: In-vivo inhibition of MDM2 in BomTac:NMRI-Foxn1^nu mouse xenografted with human SJSA-1 cells assessed as induction of MDM2 protein accumulation at 100 mg/kg, po administered as single dose and measured after 6 to 24 hrs by mesoscale assay; type: functional, organism-based; settings: time 6-24 hrs
Summary of the method: (§2)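 In NMRI nude mice with established subcutaneous SJSA-1 tumors, a single oral 100 mg/kg dose was compared with vehicle. Tumors collected at 6 h and 24 h post-dose were analysed for protein biomarkers by Meso-Scale assay.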

[4] = target: E3 ubiquitin-protein ligase Mdm2 (Mus musculus) (UniProt P23804); assay: In-vivo inhibition of MDM2 in BomTac:NMRI-Foxn1^nu mouse xenografted with human SJSA-1 cells assessed as induction of cleaved caspse-3 protein accumulation at 100 mg/kg, po administered as single dose and measured after 6 to 24 hrs by mesoscale assay; type: functional, organism-based; settings: time 6-24 hrs; summary of the method: as §2
SJSA-1 [5] = assay: Antiproliferative activity against human SJSA-1 cells expression wild type p53 incubated for 3 days by Alamar Blue dye based assay; type: functional, cell-based; settings: SJSA-1, 72 h
[6] = Volume of distribution at steady state in NMRI mouse at 5 mg/kg, iv; type: ADME, organism-based; settings: in vivo, read-out: Vdss
Summary of the method: (§3)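 Non-tumor-bearing female NMRI nude mice were given a single dose by one of two routes. The iv arm received 5 mg/kg as a bolus in 25% HP-B-CD. The po arm received 50 mg/kg in 0.5% Natrosol (pH 7-8, NaOH titrated). Both used 10 ml/kg. Plasma levels were measured by LC/MS/MS, n=3 per dose group. Parameters came from non-compartmental analysis, with AUC0-24h by linear trapezoidal interpolation.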

[7] = target: E3 ubiquitin-protein ligase Mdm2 (Mus musculus) (UniProt P23804); assay: In-vivo inhibition of MDM2 in BomTac:NMRI-Foxn1^nu mouse xenografted with human SJSA-1 cells assessed as induction of BBC3 mRNA expression at 100 mg/kg, po administered as single dose and measured after 6 to 24 hrs by q-RT-PCR analysis; type: functional, organism-based; settings: time 6-24 hrs, TDE = time-dependent effect
Summary of the method: (§4)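 Established subcutaneous SJSA-1 xenografts in NMRI nude mice were dosed once orally at 100 mg/kg, or with vehicle. Tumors were harvested 6 h and 24 h after dosing. TP53 target-gene mRNA was quantified by q-RT-PCR.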

[8] = AUC (0 to 24 hrs) in NMRI mouse at 50 mg/kg, po; type: ADME, organism-based; set-up: time < 24 hr, route oral, dose 50 mg/kg; settings: in vivo; summary of the method: as §3
[9] = target: E3 ubiquitin-protein ligase Mdm2 (Mus musculus) (UniProt P23804); assay: In-vivo inhibition of MDM2 in BomTac:NMRI-Foxn1^nu mouse xenografted with human SJSA-1 cells assessed as induction of CDKN1a mRNA expression at 100 mg/kg, po administered as single dose and measured after 6 to 24 hrs by q-RT-PCR analysis; type: functional, organism-based; settings: time 6-24 hrs, TDE = time-dependent effect; summary of the method: as §4
[10] = target: E3 ubiquitin-protein ligase Mdm2 (Mus musculus) (UniProt P23804); assay: In-vivo inhibition of MDM2 in BomTac:NMRI-Foxn1^nu mouse xenografted with human SJSA-1 cells assessed as induction of TP53 protein accumulation at 100 mg/kg, po administered as single dose and measured after 6 to 24 hrs by mesoscale assay; type: functional, organism-based; settings: time 6-24 hrs; summary of the method: as §2
[11] = target: E3 ubiquitin-protein ligase Mdm2 (Mus musculus) (UniProt P23804); assay: In-vivo inhibition of MDM2 in BomTac:NMRI-Foxn1^nu mouse xenografted with human SJSA-1 cells assessed as induction of TP53 protein accumulation at 100 mg/kg, po administered as single dose and measured after 6 to 24 hrs by immunohistochemical analysis; type: functional, organism-based; settings: time 6-24 hrs; summary of the method: as §1
SJSA-1 [12] = assay: Antitumor activity against human SJSA-1 cells xenografted in BomTac:NMRI-Foxn1^nu mouse assessed as induction of tumor regression at 100 mg/kg, po administered as single dose and measured up to 13 days; type: functional, organism-based; settings: time day <=13
Summary of the method: (§5)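 NMRI nude mice bearing established subcutaneous SJSA-1 osteosarcoma tumors received oral treatment, with a vehicle control group. There were 8 animals per group. Median tumor volume and median body weight change (% of initial) were tracked.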

SK-OV-3 = assay: Antiproliferative activity against human SK-OV-3 cells expression p53 mutant incubated for 3 days by Alamar Blue dye based assay; type: functional, cell-based; settings: SK-OV-3, 72 h
Summary of the method: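 p53-mutant SK-OV-3 cells were used in a growth/proliferation assay, with compounds tested up to 25 μM.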

[13] = target: E3 ubiquitin-protein ligase Mdm2 (Mus musculus) (UniProt P23804); assay: In-vivo inhibition of MDM2 in BomTac:NMRI-Foxn1^nu mouse xenografted with human SJSA-1 cells assessed as induction of cleaved CASPASE3 protein accumulation at 100 mg/kg, po administered as single dose and measured after 6 to 24 hrs by immunohistochemical analysis; type: functional, organism-based; settings: time 6-24 hrs; summary of the method: as §1
[14] = target: E3 ubiquitin-protein ligase Mdm2 (Mus musculus) (UniProt P23804); assay: In-vivo inhibition of MDM2 in BomTac:NMRI-Foxn1^nu mouse xenografted with human SJSA-1 cells assessed as induction of MDM2 mRNA expression at 100 mg/kg, po administered as single dose and measured after 6 to 24 hrs by q-RT-PCR analysis; type: functional, organism-based; settings: time 6-24 hrs, TDE = time-dependent effect; summary of the method: as §4
[15] = Clearance in NMRI mouse at 5 mg/kg, iv; type: ADME, organism-based; settings: in vivo; summary of the method: as §3
SJSA-1 [16] = assay: Antitumor activity against human SJSA-1 cells xenografted in BomTac:NMRI-Foxn1^nu mouse assessed as induction of tumor regression at 25 mg/kg, po dosed daily for 13 days; type: functional, organism-based; settings: time 13.0 day; summary of the method: as §5
[17] = Cmax in NMRI mouse at 50 mg/kg, po; type: ADME, organism-based; set-up: route oral, dose 50 mg/kg; settings: in vivo; summary of the method: as §3
[18] = Oral bio availability in NMRI mouse at 50 mg/kg; type: ADME, organism-based; settings: in vivo; summary of the method: as §3

Chain of Tumour suppressor p53/oncoprotein Mdm2 (P04637 whole entry, the tested form may be a part): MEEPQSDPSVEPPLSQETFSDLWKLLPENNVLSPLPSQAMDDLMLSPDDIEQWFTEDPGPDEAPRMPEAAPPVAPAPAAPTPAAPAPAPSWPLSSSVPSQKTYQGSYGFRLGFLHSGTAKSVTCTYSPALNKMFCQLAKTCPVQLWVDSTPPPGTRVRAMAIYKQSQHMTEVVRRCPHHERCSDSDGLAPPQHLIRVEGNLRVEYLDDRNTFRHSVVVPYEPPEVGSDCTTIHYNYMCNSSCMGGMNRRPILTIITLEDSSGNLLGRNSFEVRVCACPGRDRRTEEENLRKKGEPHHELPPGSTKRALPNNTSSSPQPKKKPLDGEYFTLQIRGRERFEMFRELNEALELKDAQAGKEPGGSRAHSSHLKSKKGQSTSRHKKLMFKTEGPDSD
Chain of Tumour suppressor p53/oncoprotein Mdm2 (Q00987 whole entry, the tested form may be a part): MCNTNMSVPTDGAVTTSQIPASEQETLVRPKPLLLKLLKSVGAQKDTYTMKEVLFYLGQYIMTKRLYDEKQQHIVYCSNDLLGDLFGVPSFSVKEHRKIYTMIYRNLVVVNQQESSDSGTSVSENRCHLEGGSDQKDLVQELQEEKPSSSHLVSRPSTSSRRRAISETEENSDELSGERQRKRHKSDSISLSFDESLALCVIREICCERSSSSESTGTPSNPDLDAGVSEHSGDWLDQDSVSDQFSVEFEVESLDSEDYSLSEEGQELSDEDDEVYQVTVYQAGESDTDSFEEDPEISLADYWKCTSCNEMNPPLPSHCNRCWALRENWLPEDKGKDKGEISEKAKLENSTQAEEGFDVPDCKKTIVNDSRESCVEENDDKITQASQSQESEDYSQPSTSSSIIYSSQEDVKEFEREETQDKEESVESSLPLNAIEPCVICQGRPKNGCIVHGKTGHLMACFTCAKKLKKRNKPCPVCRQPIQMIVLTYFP
Chain of E3 ubiquitin-protein ligase Mdm2 (Mus musculus) (P23804 whole entry): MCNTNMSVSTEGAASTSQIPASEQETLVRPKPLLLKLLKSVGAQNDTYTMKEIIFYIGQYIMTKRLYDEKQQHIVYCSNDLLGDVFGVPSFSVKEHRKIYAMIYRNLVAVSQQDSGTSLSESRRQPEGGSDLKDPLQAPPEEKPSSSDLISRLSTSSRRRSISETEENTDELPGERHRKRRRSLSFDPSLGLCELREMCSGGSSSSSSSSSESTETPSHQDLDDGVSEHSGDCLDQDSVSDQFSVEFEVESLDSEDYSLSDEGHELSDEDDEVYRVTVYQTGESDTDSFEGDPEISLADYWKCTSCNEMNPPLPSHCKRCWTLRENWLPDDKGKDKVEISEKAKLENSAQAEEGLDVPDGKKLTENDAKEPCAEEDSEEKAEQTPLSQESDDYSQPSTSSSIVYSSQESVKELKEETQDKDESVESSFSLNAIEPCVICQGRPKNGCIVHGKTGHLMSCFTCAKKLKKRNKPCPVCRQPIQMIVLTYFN

Compound: NC(=O)CC[C@@H]1N[C@@]2(C(=O)Nc3cc(Cl)ccc32)[C@@H](c2cccc(Cl)c2)[C@@H]1[N+](=O)[O-] (racemic)
IC50 [1]: 13.5 µM

Compound: CCOc1cccc(CN2[C@@H](C)[C@@H](N)[C@H](c3cccc(Cl)c3F)[C@]23C(=O)Nc2cc(Cl)ccc23)c1
IC50 [1]: 0.034 µM

Compound: O=C1Nc2cc(Cl)ccc2[C@]12N[C@@H](Cn1cncn1)[C@@H]([N+](=O)[O-])[C@@H]2c1cccc(Cl)c1 (racemic)
IC50 [1]: 5.5 µM

Compound: CC(C)CCN1[C@@H](C)[C@@H](N)[C@H](c2cccc(Cl)c2)[C@]12C(=O)Nc1cc(Cl)ccc12 (racemic)
IC50 [1]: 1.07 µM

Compound: O=C1Nc2cc(Cl)ccc2[C@]12N[C@@H](CO)[C@@H]([N+](=O)[O-])[C@@H]2c1cccc(Cl)c1 (racemic)
IC50 [1]: 30.7 µM

Compound: CC(=O)N[C@@H]1[C@H](C)N(CC2CC2)[C@@]2(C(=O)Nc3cc(Cl)ccc32)[C@H]1c1cccc(Cl)c1F
IC50 [1]: 0.229 µM

Compound: CSC[C@@H]1N[C@@]2(C(=O)Nc3cc(Cl)ccc32)[C@@H](c2cccc(Cl)c2)[C@@H]1[N+](=O)[O-] (racemic)
IC50 [1]: 24.6 µM

Compound: O=C(O)CC[C@@H]1N[C@@]2(C(=O)Nc3cc(Cl)ccc32)[C@@H](c2cccc(Cl)c2)[C@@H]1[N+](=O)[O-] (racemic)
IC50 [1]: 16 µM

Compound: NC(=O)c1cccc(C[C@@H]2N[C@@]3(C(=O)Nc4cc(Cl)ccc43)[C@@H](c3cccc(Cl)c3)[C@@H]2[N+](=O)[O-])c1 (racemic)
IC50 [1]: 18.3 µM

Compound: C[C@@H]1N[C@@]2(C(=O)Nc3cc(Cl)ccc32)[C@@H](c2cccc(Cl)c2)[C@@H]1[N+](=O)[O-] (racemic)
IC50 [1]: 40 µM

Compound: CCOc1cccc(CN2[C@H]3CCN(CC(=O)O)[C@H]3[C@H](c3cccc(Cl)c3F)[C@]23C(=O)Nc2cc(Cl)ccc23)c1
IC50 (SJSA-1 [5]): 287 nM | IC50 (SK-OV-3): > 25 µM

More lines, main results first:

IC50 [1]: 0.039 µM
Compound: O=C(O)CN1CC[C@H]2[C@@H]1[C@H](c1cccc(Cl)c1F)[C@]1(C(=O)Nc3cc(Cl)ccc31)N2CC1CC1 (racemic)

IC50 [1]: 0.081 µM
Compound: COC(=O)c1ccc([C@H]2C[C@H]3[C@@H](N2)[C@H](c2cccc(Cl)c2F)[C@]2(C(=O)Nc4cc(Cl)ccc42)N3CC2CC2)cc1

inhibition [2]: Active | inhibition [3]: Active | inhibition [4]: Active | IC50 (SJSA-1 [5]): 471 nM | Vd [6]: 2.1 L/kg | inhibition [7]: Tde | AUC(0-t) at 24 h [8]: 264 µM·h | inhibition [9]: Tde | inhibition [10]: Active | inhibition [11]: Active | IC50 (SK-OV-3): > 25 µM | inhibition [13]: Active | inhibition [14]: Tde | clearance [15]: 7.1 mL/min/kg | Cmax [17]: 21.3 µM
Compound: O=C(O)c1ccc([C@H]2C[C@H]3[C@@H](N2)[C@H](c2cccc(Cl)c2F)[C@]2(C(=O)Nc4cc(Cl)ccc42)N3CC2CC2)cc1
Activity (SJSA-1 [12]): Active | Activity (SJSA-1 [16]): Active

IC50 [1]: 0.107 µM
Compound: C[C@H]1[C@@H](NCc2ccc(C(=O)O)cc2)[C@H](c2cccc(Cl)c2F)[C@]2(C(=O)Nc3cc(Cl)ccc32)N1CC1CC1

IC50 (SJSA-1 [5]): 1450 nM | Vd [6]: 2 L/kg | AUC(0-t) at 24 h [8]: 100 µM·h | IC50 (SK-OV-3): > 25 µM | bioavailability [18]: 58% | clearance [15]: 7.4 mL/min/kg | Cmax [17]: 6.9 µM
Compound: NC(=O)c1ccc([C@H]2C[C@H]3[C@@H](N2)[C@H](c2cccc(Cl)c2F)[C@]2(C(=O)Nc4cc(Cl)ccc42)N3CC2CC2)cc1
